Experimental findings from ChEMBL document CHEMBL1123378, “Cardiotonic agents. 1. Synthesis and structure-activity relationships in a new class of 3-, 4-, and 5-pyridyl-2(1H)-quinolone derivatives” (1986) are described below.

Assay [1] is filed under the species Cavia porcellus. Briefly: Positive inotropic activity in isolated left guinea pig atria. It counts as functional. To be noted: read-out: ED50 (the source's name). An outline of the steps:
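Isolated guinea pig left atria were paced electrically with square-wave pulses (2.5 Hz, 5 ms, voltage 50% above threshold) and stretched to 0.5 g resting tension. The bath was Krebs–Henseleit at 32 °C, gassed with 95% O2/5% CO2. An isoprenaline dose–response curve was run first to test each preparation. The ED50 (mol/L, dose giving 50% of maximum effect) was derived by the Ariens–Van Rossum method.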

The species named for assay [2] is Cavia porcellus. Briefly: Maximum response compared to maximum response to isoprenaline. It counts as functional. Put shortly:
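Electrically paced isolated guinea pig left atria (2.5 Hz, 5 ms pulses, 50% above threshold) were held in Krebs–Henseleit at 32 °C under 95% O2/5% CO2 and 0.5 g resting tension. Intrinsic activity is the compound's maximal inotropic response divided by the isoprenaline maximum, with isoprenaline set to 1. The number of experiments is given per value.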

For the molecule `Cl.Nc1cc2ccccc2nc1O`, the EC50 in the assay filed under Cavia porcellus [1] is above 77 µM. This molecule also showed an Intrinsic activity in the assay listed under Cavia porcellus [2] of 0.2.
As for `Cl.Oc1ccc2c(-c3ccncc3)ccc(O)c2n1`, in the assay filed under Cavia porcellus [1], the EC50 was determined as 20 µM. In addition, in the assay filed under Cavia porcellus [2], the Intrinsic activity was 0.24.
For `COc1ccc(-c2ccncc2)c2ccc(O)nc12.Cl` the same measures were 35 µM and 0.75.
The like results for `Br.Oc1ccc2c(-c3cccnc3)ccc(O)c2n1` were, in that order, 6.75 µM and 0.62.
For `COc1cccc2c(-c3ccncc3)cc(O)nc12.Cl` the same measures were 38 µM and 0.45.
Take `Cl.Oc1cc(-c2ccncc2)c2cccc(O)c2n1`: the EC50 in the assay listed under Cavia porcellus [1] was 22 µM. For the same molecule, the Intrinsic activity in the assay listed under Cavia porcellus [2] was 0.55.
For `COc1ccc(-c2cccnc2)c2ccc(O)nc12.Cl` the same measures were 5.75 µM and 0.79.
The like results for `COc1ccc(N)c2ccc(O)nc12.Cl` were, in that order, 235 µM and 0.23.
For `COc1ccc(-c2cccnc2)c2c1NC(=O)CC2` the same measures were 12 µM and 0.56.
Turning to `Oc1nc2ccccc2cc1-c1cccnc1`, the EC50 in the assay listed under Cavia porcellus [1] was determined as 300 µM. In addition, in the assay filed under Cavia porcellus [2], the Intrinsic activity is 0.08.
For `COc1ccc(-c2cccnc2)cc1NC(=O)CC(C)=O` the same measures were 8.3 µM and 0.51.
For `COc1ccc(-c2ccccn2)c2c1NC(=O)CC2` the same measures were 22 µM and 0.44.
The like results for `Oc1ccc2c(-c3cccnc3)cccc2n1` were, in that order, 1.3 µM and 0.83.
For the molecule `COc1ccc(-c2ccncc2)c2c1NC(=O)CC2`, in the assay filed under Cavia porcellus [1], the EC50 worked out at 31 µM. The Intrinsic activity in the assay listed under Cavia porcellus [2] is recorded as 0.75.
The like results for `COc1ccc(-c2ccccn2)c2ccc(O)nc12` were, in that order, 34.5 µM and 0.62.
In the case of `CCO/C=C\C(=O)Nc1cc(-c2cccnc2)ccc1Cl`, the Intrinsic activity in the assay listed under Cavia porcellus [2] stood at 0.28.
Same read-out and setting: for `CCO/C=C\C(=O)Nc1cccc(-c2cccnc2)c1` the value was 0.42; for `CCO/C=C\C(=O)Nc1cccc(-c2ccccn2)c1`, 0.33; for `CCO/C=C\C(=O)Nc1cc(-c2cccnc2)ccc1OC`, 0.54.
On the same count and under the same terms, for `CC(C)NCC(O)c1ccc(O)c(O)c1` (centres undefined) [ISOPROTERENOL] the value was 1.
With `Cc1[nH]c(=O)c(C#N)cc1-c1ccncc1` [MILRINONE], the EC50 in the assay listed under Cavia porcellus [1] turned out to be 14 µM. Besides, in the assay filed under Cavia porcellus [2], the Intrinsic activity was 0.67.
The like results for `COc1cc([S+](C)[O-])ccc1-c1nc2cccnc2[nH]1` (centres undefined) [SULMAZOLE] were, in that order, 12 µM and 0.85.
